Test results as given in ChEMBL document CHEMBL3751681, “Natural product-based synthesis of novel anti-infective isothiocyanate- and isoselenocyanate-functionalized amphilectane diterpenes” (Bioorg Med Chem Lett, 2016).
In brackets after ≈: the same amount, converted by molar mass.

Columns and labels:
[1] = Selectivity index, ratio of IC50 for African green monkey Vero cells to MIC for Mycobacterium tuberculosis H37Rv ATCC 27294; format: toxicity, cell-based; conditions: read-out: Selectivity Index
[2] = Selectivity index, ratio of IC50 for African green monkey Vero cells to IC50 for chloroquine-resistant Plasmodium falciparum Dd2; format: toxicity, cell-based; conditions: read-out: Ratio IC50
[3] = tested on: Mycobacterium tuberculosis; assay: Antimycobacterial activity against Mycobacterium tuberculosis H37Rv ATCC 27294 by microplate alamar blue assay; format: functional
Summary of the method: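 Mtb H37Rv tested in the microplate Alamar blue assay; rifampicin served as positive control.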

[4] = Selectivity index, ratio of IC50 for African green monkey Vero cells to IC50 for chloroquine-sensitive Plasmodium falciparum 3D7; format: toxicity, cell-based; conditions: read-out: Ratio IC50
[5] = tested on: Plasmodium falciparum; assay: Antiplasmodial activity against chloroquine-resistant Plasmodium falciparum Dd2 infected in human RBCs after 72 hrs by SYBR Green based parasite proliferation assay; format: functional, organism-based; conditions: Dd2, 72 h
Summary of the method: (§1)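 P. falciparum (3D7 or Dd2) grown in human O+ erythrocytes in RPMI 1640 with gentamicin, hypoxanthine, HEPES, bicarbonate, glucose, Albumax and 5% human serum. Gassed with 3% CO2, 1% O2, 96% N2 and held at 37°C. Parasites exposed to serial compound dilutions for 72 h. Parasite DNA increase read by SYBR Green fluorescence (ex 495, em 525 nm).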

[6] = tested on: Vero; assay: Cytotoxicity against African green monkey Vero cells by MTS assay; format: cell-based; conditions: Chlorocebus sabaeus
[7] = tested on: Plasmodium falciparum; assay: Antiplasmodial activity against chloroquine-sensitive Plasmodium falciparum 3D7 infected in human RBCs after 72 hrs by SYBR Green based parasite proliferation assay; format: functional, organism-based; conditions: 3D7, 72 h; summary of the method: as §1

| Compound | selectivity ratio [1] | selectivity ratio [2] | MIC [3] [µM] | selectivity ratio [4] | IC50 [5] [µM] | IC50 [6] [µM] | IC50 [7] [µM] |
| --- | --- | --- | --- | --- | --- | --- | --- |
| [C-]#[N+]C(C)(C)C[C@@H]1C[C@H](C)[C@H]2CC[C@H](C)[C@@]3([N+]#[C-])CCC(=C)[C@@H]1[C@H]23 [DIISOCYANOAMPHILECTENE] | 10.2 | 32200 | 9.8 (≈ 3.18 µg/mL) | 83100 | 0.0031 |  |  |
| CO[C@H]1/C=C/O[C@@]2(C)Oc3c(C)c(O)c4c(O)c(c(/C=N/N5CCN(C)CC5)c(O)c4c3C2=O)NC(=O)/C(C)=C\C=C\[C@H](C)[C@H](O)[C@@H](C)[C@@H](O)[C@@H](C)[C@H](OC(C)=O)[C@@H]1C [RIFAMPIN] | > 1100 |  | 0.09 (≈ 0.0741 µg/mL) |  |  | > 100 |  |
| C=C1CC[C@@]2(N=C=[Se])[C@H]3[C@H](CC[C@@H]2C)[C@@H](C)C[C@@H](CC(C)(C)N=C=[Se])[C@H]13 | 12.4 | 7360 | 3.9 (≈ 1.88 µg/mL) | 19400 | 0.0066 | 48.6 | 0.0025 |
| C=C1CC[C@@]2(N=C=S)[C@H]3[C@H](CC[C@@H]2C)[C@@H](C)C[C@@H](CC(C)(C)N=C=S)[C@H]13 | > 1 | > 9 | 99.1 (≈ 38.5 µg/mL) | > 8 | 11.6 | > 100 | 11.8 |
